ChEMBL document CHEMBL1128488, “4-Diazinyl- and 4-pyridinylimidazoles: potent angiotensin II antagonists. A study of their activity and computational characterization” (J Med Chem, 1995)

Columns and labels:
[1] = molecular target: T1, Angiotensin II receptor (AT-1) type-1 (Rattus norvegicus, UniProt P29089+P25095); assay: Inhibition of [3H]angiotensin II binding to rat adrenal cortex membrane containing angiotensin II receptor, type 1; type: tissue-based
T1 sequence (P29089 whole entry): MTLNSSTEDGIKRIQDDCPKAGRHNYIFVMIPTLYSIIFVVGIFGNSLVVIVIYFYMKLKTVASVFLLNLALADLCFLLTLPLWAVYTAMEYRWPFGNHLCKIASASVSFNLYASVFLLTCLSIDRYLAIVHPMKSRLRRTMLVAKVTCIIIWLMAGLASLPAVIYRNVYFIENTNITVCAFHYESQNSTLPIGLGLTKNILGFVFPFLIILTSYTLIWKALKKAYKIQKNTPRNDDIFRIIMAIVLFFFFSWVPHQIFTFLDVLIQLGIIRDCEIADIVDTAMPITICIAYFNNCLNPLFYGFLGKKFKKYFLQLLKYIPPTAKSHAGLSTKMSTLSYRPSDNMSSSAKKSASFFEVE
T1 sequence (P25095 whole entry): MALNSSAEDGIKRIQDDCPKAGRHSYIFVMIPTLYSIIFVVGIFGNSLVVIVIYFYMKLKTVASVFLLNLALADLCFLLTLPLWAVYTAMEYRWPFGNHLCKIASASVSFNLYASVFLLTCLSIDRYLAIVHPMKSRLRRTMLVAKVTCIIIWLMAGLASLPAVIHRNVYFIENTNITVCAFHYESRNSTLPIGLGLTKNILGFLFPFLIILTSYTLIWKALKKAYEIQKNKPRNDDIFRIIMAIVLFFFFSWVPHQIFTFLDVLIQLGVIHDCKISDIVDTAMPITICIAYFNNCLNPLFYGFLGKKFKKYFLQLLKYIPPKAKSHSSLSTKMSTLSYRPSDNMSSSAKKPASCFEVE

Rattus norvegicus [2] = assay: In vivo concentration inhibiting angiotensin II (A II) induced pressor response in conscious normotensive rats 15 mins after oral administration of 2 uM/kg.; type: functional
How it was run: (§1)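 Male Sprague-Dawley rats (280–340 g), premedicated ip with fentanyl/fluanisone and anesthetized with pentobarbital iv during preparation, then tested conscious. Vehicle or compound given orally by stomach tube at 2 μmol kg−1. A II bolus injections every 15 min for the first hour, then every 30 min, over 4 h.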

Rattus norvegicus [3] = assay: In vivo concentration inhibiting angiotensin II (A II) induced pressor response in conscious normotensive rats 30 mins after oral administration of 2 uM/kg.; type: functional; how it was run: as §1

Ki [1] | SMILES | Inhibition (Rattus norvegicus [2]) | Inhibition (Rattus norvegicus [3])
25 nM | CCCCc1nc(-c2cccc(OC)n2)cn1Cc1ccc(-c2ccccc2-c2nn[nH]n2)cc1 | -11% | 
4.5 nM | CCCCc1nc(-c2c(C(=O)OC)ccc(C)[n+]2[O-])cn1Cc1ccc(-c2ccccc2-c2nn[nH]n2)cc1 |  | -55%
70 nM | CCCCc1nc(-c2cnc(C(=O)OC)nc2C)cn1Cc1ccc(-c2ccccc2-c2nn[nH]n2)cc1 |  | 
 | CCCCc1nc(Cl)c(CO)n1Cc1ccc(-c2ccccc2-c2nnn[nH]2)cc1 [LOSARTAN] |  | -33%
44 nM | CCCCc1nc(-c2ccc(C)n[n+]2[O-])cn1Cc1ccc(-c2ccccc2-c2nn[nH]n2)cc1 |  | -35%
180 nM | CCCCc1nc(-c2cc(C(=O)OC)cc(C)[n+]2[O-])cn1Cc1ccc(-c2ccccc2-c2nn[nH]n2)cc1 |  | 
12 nM | CCCCc1nc(-c2ccc(C)nn2)cn1Cc1ccc(-c2ccccc2-c2nn[nH]n2)cc1 | -30% | 
12 nM | CCCCc1nc(-c2ccc(C(=O)OC)cn2)cn1Cc1ccc(-c2ccccc2-c2nn[nH]n2)cc1 |  | -33%
27 nM | CCCCc1nc(-c2ccc(C(=O)OC)c[n+]2[O-])cn1Cc1ccc(-c2ccccc2-c2nn[nH]n2)cc1 |  | 
38 nM | CCCCc1nc(-c2c(OC)ccc(C)[n+]2[O-])cn1Cc1ccc(-c2ccccc2-c2nn[nH]n2)cc1 |  | -22%
77 nM | CCCCc1nc(-c2nc(C)cnc2C)cn1Cc1ccc(-c2ccccc2-c2nn[nH]n2)cc1 |  | -18%
61 nM | CCCCc1nc(-c2nccc[n+]2[O-])cn1Cc1ccc(-c2ccccc2-c2nn[nH]n2)cc1 |  | 
59 nM | CCCCc1nc(-c2ncccn2)cn1Cc1ccc(-c2ccccc2-c2nn[nH]n2)cc1 |  | 
25 nM | CCCCc1nc(-c2cnc[n+]([O-])c2)cn1Cc1ccc(-c2ccccc2-c2nn[nH]n2)cc1 |  | 
250 nM | CCCCc1nc(-c2nc(C)ccc2OC)cn1Cc1ccc(-c2ccccc2-c2nn[nH]n2)cc1 |  | 
41 nM | CCCCc1nc(-c2cc(C(=O)OC)c[n+]([O-])c2)cn1Cc1ccc(-c2ccccc2-c2nn[nH]n2)cc1 |  | 
90 nM | CCCCc1nc(-c2nccnc2C(=O)OC)cn1Cc1ccc(-c2ccccc2-c2nn[nH]n2)cc1 |  | 
54 nM | CCCCc1nc(-c2ccc(C(=O)OC)[n+]([O-])n2)cn1Cc1ccc(-c2ccccc2-c2nn[nH]n2)cc1 |  | 

Ki [1] | SMILES | Inhibition (Rattus norvegicus [2]) | Inhibition (Rattus norvegicus [3])
67 nM | CCCCc1nc(-c2cnccc2C(=O)OC)cn1Cc1ccc(-c2ccccc2-c2nn[nH]n2)cc1 |  | 
29 nM | CCCCc1nc(-c2c(C(=O)OC)ccc[n+]2[O-])cn1Cc1ccc(-c2ccccc2-c2nn[nH]n2)cc1 |  | 
8.8 nM | CCCCc1nc(-c2ccc(C(=O)OC)nn2)cn1Cc1ccc(-c2ccccc2-c2nn[nH]n2)cc1 |  | -9.3%
40 nM | CCCCc1nc(-c2ccc(C)[n+]([O-])n2)cn1Cc1ccc(-c2ccccc2-c2nn[nH]n2)cc1 |  | -27%
19 nM | CCCCc1nc(-c2cccc(C(=O)OC)n2)cn1Cc1ccc(-c2ccccc2-c2nn[nH]n2)cc1 |  | -23%
53 nM | CCCCc1nc(-c2nc(C)cc(C)c2C(=O)OC)cn1Cc1ccc(-c2ccccc2-c2nn[nH]n2)cc1 |  | 
4.4 nM | CCCCc1nc(-c2nc(C)c[n+]([O-])c2C)cn1Cc1ccc(-c2ccccc2-c2nn[nH]n2)cc1 |  | -21%
32 nM | CCCCc1nc(-c2nc(C)ccc2C(=O)OC)cn1Cc1ccc(-c2ccccc2-c2nn[nH]n2)cc1 |  | 
40 nM | CCCCc1nc(-c2ncccc2C(=O)OC)cn1Cc1ccc(-c2ccccc2-c2nn[nH]n2)cc1 |  | 
243 nM | CCCCc1nc(-c2cncc[n+]2[O-])cn1Cc1ccc(-c2ccccc2-c2nn[nH]n2)cc1 |  | 
42 nM | CCCCc1nc(-c2cncnc2)cn1Cc1ccc(-c2ccccc2-c2nn[nH]n2)cc1 |  | 
40 nM | CCCCc1nc(-c2cnccn2)cn1Cc1ccc(-c2ccccc2-c2nn[nH]n2)cc1 |  | 
9.1 nM | CCCCc1nc(-c2c(C(=O)OC)c(C)cc(C)[n+]2[O-])cn1Cc1ccc(-c2ccccc2-c2nn[nH]n2)cc1 |  | -29%
45 nM | CCCCc1nc(-c2cccnc2C(=O)OC)cn1Cc1ccc(-c2ccccc2-c2nn[nH]n2)cc1 |  | 
30 nM | CCCCc1nc(-c2cncc(C(=O)OC)c2)cn1Cc1ccc(-c2ccccc2-c2nn[nH]n2)cc1 |  | 
290 nM | CCCCc1nc(-c2ncccc2OC)cn1Cc1ccc(-c2ccccc2-c2nn[nH]n2)cc1 |  | 
2.5 nM | CCCCc1nc(-c2c(C)ncc(C)[n+]2[O-])cn1Cc1ccc(-c2ccccc2-c2nn[nH]n2)cc1 |  | -44%
